Square brackets hold non-standard residues; d marks the D form. Peptide text beside a SMILES is read from it. * marks the point of attachment. Asu = N[C@@H](CCCCCC(=O)O)C(=O)O; Aib = CC(C)(N)C(=O)O; NHOH = ON*
Tests used:
[1] = system: histone deacetylase (HDAC); experiment: Percent conversion by rat liver histone deacetylase (HDAC) was determined after 3 h; format: ADME; details: read-out: Conversion
Outline: (§1)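 Deacetylase from rat liver, purified by ammonium sulfate precipitation and Q-sepharose NaCl-gradient chromatography (class I and II subtypes), in phosphate buffer pH 7.9 (EDTA, NaCl, glycerol, 2-mercaptoethanol). Enzyme preincubated 15 min at 4 °C, then run at 37 °C with candidate substrate and 7-hydroxycoumarin internal standard. Stopped with HCl/sodium acetate, ethyl acetate extraction, reversed-phase HPLC with fluorescence detection. Conversion taken against no-enzyme control. Duplicates.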

[2] = system: histone deacetylase (HDAC); experiment: Percent conversion by rat liver histone deacetylase (HDAC) was determined after 2 h; format: ADME; details: read-out: Conversion; outline: as §1
[3] = system: histone deacetylase (HDAC); experiment: Percent conversion by rat liver histone deacetylase (HDAC) was determined after 1 h; format: ADME; details: read-out: Conversion; outline: as §1
[4] = system: histone deacetylase (HDAC); experiment: Percent conversion by rat liver histone deacetylase (HDAC) was determined after 6 h; format: ADME; details: read-out: Conversion; outline: as §1
[5] = system: histone deacetylase (HDAC); experiment: Percent conversion by rat liver histone deacetylase (HDAC) was determined after 24 h; format: ADME; details: read-out: Conversion; outline: as §1
Histone deacetylase [6] = experiment: Inhibitory activity against rat liver Histone deacetylase with substrate 3b
Histone deacetylase [7] = experiment: Inhibitory activity against rat liver Histone deacetylase with substrate 5b
Histone deacetylase [8] = experiment: Inhibitory activity against rat liver Histone deacetylase with substrate 3a
Histone deacetylase [9] = experiment: Inhibitory concentration against rat liver histone deacetylase (HDAC) with substrate 5a
Histone deacetylase [10] = experiment: Inhibitory concentration against rat liver histone deacetylase (HDAC) with substrate 3a
[11] = system: HDAC6/HDAC1 (Homo sapiens); experiment: Selectivity ratio for Histone deacetylase 6 versus Histone deacetylase 1

| Structure (SMILES) | metabolised at 3 h [1] [%] | metabolised at 2 h [2] [%] | metabolised at 1 h [3] [%] | metabolised at 6 h [4] [%] | metabolised at 24 h [5] [%] | IC50 (Histone deacetylase [6]) [nM] | IC50 (Histone deacetylase [7]) [nM] | IC50 (Histone deacetylase [8]) [nM] | IC50 (Histone deacetylase [9]) [nM] | IC50 (Histone deacetylase [10]) [nM] | Selectivity [11] |
| --- | --- | --- | --- | --- | --- | --- | --- | --- | --- | --- | --- |
| CC(=O)NCCCC[C@@H](NC(=O)OCc1ccccc1)C(=O)Nc1ccc2c(C)cc(=O)oc2c1 | 0 | 9 | 0 | 3 | 14 | – | – | – | – | – | – |
| CCCC(=O)NCCCC[C@H](NC(=O)OCc1ccccc1)C(=O)Nc1ccc2c(C)cc(=O)oc2c1 | 12 | 1 | 0 | 21 | 48 | – | – | – | – | – | – |
| CC1(C)NC(=O)[C@H](CCCCCC(=O)NO)NC(=O)[C@H]2CCCN2C(=O)[C@H](Cc2ccccc2)NC1=O (cyclo([Aib]F[dP][Asu](NHOH))) | – | – | – | – | – | 226 | 21.2 | 137 | – | – | – |
| CC(=O)NCCCC[C@H](NC(=O)OCc1ccccc1)C(=O)Nc1ccc2c(C)cc(=O)oc2c1 | 93 | 87 | 67 | 96 | 100 | – | – | – | – | – | – |
| CCC(=O)NCCCC[C@H](NC(=O)OCc1ccccc1)C(=O)Nc1ccc2c(C)cc(=O)oc2c1 | 47 | 33 | 20 | 74 | 87 | – | – | – | – | – | – |
| CC(=O)NCCCC[C@H](NC(=O)OC(C)(C)C)C(=O)Nc1ccc2c(C)cc(=O)oc2c1 | 70 | 60 | 38 | 91 | 100 | – | – | – | – | – | – |
| CC(=O)NCCCC[C@H](NC(=O)OC(C)(C)C)C(=O)Nc1ccc2c(C(F)(F)F)cc(=O)oc2c1 | 47 | 43 | 30 | 68 | 96 | – | – | – | – | – | – |
| CN(C)c1ccc(C(=O)NCCCCCC(=O)NO)cc1 | – | – | – | – | – | – | – | – | 640 | 216 | – |
| CC[C@@H](C)[C@@H]1NC(=O)[C@@H](Cc2ccc(OC)cc2)NC(=O)[C@H](CCCCCC(=O)NO)NC(=O)[C@H]2CCCN2C1=O | – | – | – | – | – | 80.4 | 6.29 | 55.7 | – | – | 34 |
| CC(=O)NCCCC[C@H](NC(=O)OCC1c2ccccc2-c2ccccc21)C(=O)Nc1ccc2c(C)cc(=O)oc2c1 | 78 | 74 | 47 | 86 | 90 | – | – | – | – | – | – |
| Cc1cc(=O)oc2cc(NC(=O)[C@H](CCCCNC(=O)C(F)(F)F)NC(=O)OCc3ccccc3)ccc12 | 57 | 41 | 16 | 54 | 64 | – | – | – | – | – | – |
| CN(C)c1ccc(C(=O)NCCCCCCCC(=O)NO)cc1 | – | – | – | – | – | 488 | 241 | 256 | – | – | – |
| Cc1cc(=O)oc2cc(NC(=O)[C@H](CCCCNC(=O)Cc3ccccc3)NC(=O)OCc3ccccc3)ccc12 | 0 | 0 | 0 | 0 | 0 | – | – | – | – | – | – |
| O=C(CCCCC[C@@H]1NC(=O)[C@H]2CCCN2C(=O)[C@H](Cc2ccccc2)NC(=O)[C@H](Cc2ccccc2)NC1=O)NO | – | – | – | – | – | 411 | 65.6 | 349 | – | – | – |
| CN(C)c1ccc(C(=O)NCCCCCCC(=O)NO)cc1 | – | – | – | – | – | 148 | 3512 | 78.2 | – | – | – |

From ChEMBL document CHEMBL1138783, “Subtype selective substrates for histone deacetylases” (J Med Chem, 2004)
